esBAF inh: inhibitors of esBAF chromatin remodeling in mouse ES cells; Bmi1-luciferase knock-in reporter, 24 h; 100% = twice the neutral-well signal; reporter increase, % at 12.5 µM; 350,000 compounds, 2% hits; AID 602393; in the data active = activation above about 40%; inconclusive = no clear call, values can overlap the other calls;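 also: a rise in the Bmi1 reporter signal indicates esBAF inhibition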
CASP6 VEID inh: inhibitors of human caspase-6. P55212. purified caspase-6, Z-VEID-R110 cleavage fluorescence. inhibition, % at 12.5 µM. 350,000 compounds, 0.53% hits;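 active = mean inhibition across replicates at least about 35%, with every replicate also reaching that limit, limit read from the data; inconclusive = only one of the two criteria met; inactive = neither criterion met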
Target sequence (P55212 24-179 limits assumed): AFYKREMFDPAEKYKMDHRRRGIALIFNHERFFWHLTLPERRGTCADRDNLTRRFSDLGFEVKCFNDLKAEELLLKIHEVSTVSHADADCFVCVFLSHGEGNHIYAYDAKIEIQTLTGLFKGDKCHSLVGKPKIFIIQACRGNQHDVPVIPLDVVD
Target sequence (P55212 194-293 limits assumed): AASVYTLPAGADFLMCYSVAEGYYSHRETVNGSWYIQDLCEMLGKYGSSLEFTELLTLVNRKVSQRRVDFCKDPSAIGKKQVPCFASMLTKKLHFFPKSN
NSD2 HMT inh: blocks human histone methyltransferase NSD2; O96028; NSD2 peptide methylation, AlphaScreen, 120 min; inhibition, % at 12.5 µM; 310,000 compounds, 0.54% hits; AID 743445; in the data active = inhibition above about 50%
MITF act: MITF TRPM1 promoter activation in melanoma cells. 300,000 compounds, 0.75% hits. SK-MEL-5 TRPM1-promoter luciferase, 24 h; % of positive control, neutral wells = 0. activation, % at 12.5 µM. AID 588334;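 active = mean activation of at least 80% with every replicate also reaching 80%; inconclusive = mean reaches 80% but some replicate falls short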
Wnt bcat act: activates Wnt/beta-catenin signaling in a reporter cell assay. activation, % at 9.35 µM. AID 743398. 300,000 compounds, 1.2% hits. activator, plate reader; in the data active = activation above about 30%, passing the limit was not always enough; inconclusive = no clear call, values can overlap the other calls
XiGFP reactiv: reactivates the inactive X chromosome in mouse fibroblasts; activation, % at 7.58 µM; XiGFP mouse fibroblasts, % GFP-positive cells imaging, 3 d; cells co-treated with 5-aza-dC sensitizer; scaled so ellipticine positive control = 100%; 360,000 compounds, 0.055% hits;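 active = mean normalized replicate activation at least 10% and every replicate at or above 10%; inconclusive = only one of the two criteria met; inactive = mean below 10% and not all replicates reach 10%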
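Material: XiGFP fibroblasts, SV40-immortalized; Buffer or medium: DMEM containing 5-aza-dC; Compound dosing: single point; Times: 3 days compound exposure.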
Hits are given with their value; i = inactive; ? = inconclusive; nt = no result shown. Compounds with a hit are over-represented: about 3% of the library has one in this group of screens.

SMILES	esBAF inh	CASP6 VEID inh	NSD2 HMT inh	MITF act	Wnt bcat act	XiGFP reactiv
O=C(NC(=S)Nc1nc(-c2ccc(Br)cc2)cs1)c1ccco1	nt	i	i	i	i	i
O=C(N[C@H]1CC[C@H](CCn2cc(-c3ccccc3)nn2)O[C@H]1CO)c1ccccc1F	i	i	nt	nt	nt	i
O=S(=O)(O)c1cc(O)c2ccc(Nc3ccccc3)cc2c1	i	94.7	104.7	i	i	i
CCn1c(SCC(=O)N2CCCC2)nc2ccccc21	nt	i	i	i	i	i
O=C(/C=C/c1ccc(Br)o1)Nc1nccs1	nt	i	i	i	42.6	i
COc1ccccc1-c1nnc2n1N=C(c1ccc(O)c(O)c1)CS2	i	nt	56	i	nt	nt
CC(C)CC#Cc1ccc2c(c1)O[C@@H](CN(C)S(=O)(=O)c1cccc(F)c1)[C@H](C)CN([C@H](C)CO)S2(=O)=O	i	i	nt	nt	nt	i
COc1ccc(Br)cc1/C=C/c1ccc2cccc(O)c2n1	i	i	i	i	i	i
O=C(COC(=O)CNC(=O)c1ccc(Cl)c([N+](=O)[O-])c1)NNC(=O)c1cccs1	nt	i	i	i	i	i
Cc1ccccc1C1CCCN(C(=O)c2cc(COc3c(F)cccc3F)on2)C1 (centres undefined)	i	i	i	i	i	i
O=C(Nc1cccc([N+](=O)[O-])c1)Nc1cccc([N+](=O)[O-])c1	nt	i	i	i	i	i
CC(C)C(=O)Nc1sc2c(c1C#N)CCCCC2	50.4	nt	i	nt	i	nt
CC(C)c1ccc(N(C(=O)c2csnn2)C(C(=O)NC(C)(C)C)c2ccncc2)cc1 (centres undefined)	57.9	nt	nt	i	nt	nt
O=C(Nc1ccc(Cl)cc1)N1CCc2ccccc2C1	48	i	i	i	i	i
O=C(Nc1ccc(NC(=O)C2CCCCC2)nc1)c1ccccn1	47	nt	i	94	?	i
Cc1ccc(Cn2nc(-c3ccccc3)nc2-c2ccccc2)cc1	i	nt	i	i	55.3	nt
CCS(=O)(=O)N1CC2(CN(C(=O)Nc3cccc(F)c3)[C@H](CO)c3c2c2ccc(OC)cc2n3C)C1	nt	nt	nt	nt	nt	i
O=c1cc(-c2ccccc2)oc2ccc3ccccc3c12	i	i	nt	nt	i	i
O=C(C[C@@H]1CC[C@H](NC(=O)C2CCOCC2)[C@H](CO)O1)Nc1ccccc1	nt	i	nt	nt	nt	i
O=[N+]([O-])c1ccc(NN=Cc2ccco2)nc1	91	i	i	i	i	i
O=C(c1ccco1)N1CCCC(Nc2ccc3c(c2)OCCO3)C1 (centres undefined)	43.0	i	i	i	i	i
COc1ccc(NC(=O)N(C)C[C@@H]2OCCCC[C@H](C)Oc3ccc(NC(=O)Nc4ccc(C(F)(F)F)cc4)cc3C(=O)N([C@@H](C)CO)C[C@H]2C)cc1	i	i	nt	nt	nt	i
O=C(Nc1cccc(/C=C/c2ccccn2)c1)c1ccc(-n2cncn2)c([N+](=O)[O-])c1	44.5	i	i	i	i	i
CCOC(=O)c1cnn2c(C)cc(-c3ccccc3)nc12	nt	nt	i	nt	42.8	nt
N#C[C@@H]1[C@H](c2ccccc2-c2ccccc2F)[C@H](CO)N1C(=O)Cc1ccccc1	nt	i	nt	nt	nt	i
SMILES	esBAF inh	CASP6 VEID inh	NSD2 HMT inh	MITF act	Wnt bcat act	XiGFP reactiv
CC(C)NC(=O)N(C)C[C@@H]1Oc2ccc(N(C)C)cc2CC(=O)N(C)C[C@H]1C	nt	nt	nt	nt	nt	i
N#Cc1c(/N=C/c2cc(Br)cs2)sc2c1CCC2	78.5	nt	i	i	nt	nt
O=C(C[C@@H]1C=C[C@@H](NS(=O)(=O)c2ccccc2)[C@@H](CO)O1)N1CCc2ccccc2C1	i	i	nt	nt	nt	i
COc1ccc2[nH]c(=O)c(CNc3ccccc3)cc2c1	85.4	nt	i	i	i	nt
COc1ccc(NC(=O)c2ccc3snnc3c2)cc1	56.4	nt	i	i	nt	nt
COc1ccc(Br)c(C(=O)OCc2cc(=O)oc3cc(C)ccc23)c1	i	i	i	i	i	i
C/C(=N/Nc1ccc([N+](=O)[O-])cc1)c1ccc(C)cc1C	i	i	i	i	i	i
CCOC(=O)c1oc2c(c1C)/C(=N/O)CCC2	i	i	i	i	57	nt
CCC(=O)Nc1ccc2c(c1)C(=O)N(C)C[C@H](OC)[C@@H](C)CN(C(=O)CC1CC1)[C@@H](C)CO2	i	nt	nt	nt	nt	i
O=C(Nc1ccc2ccccc2c1)c1ccccc1Cl	i	i	i	nt	44	i
CC12CC3CC(C)(C1)CC(C(=O)NC1=NCCS1)(C3)C2	i	nt	i	nt	i	nt
COc1ccc2c(c1)CCc1c(C(=O)NCC(C)C)noc1-2	i	i	i	109	53	i
C[C@H](CO)N1C[C@H](C)[C@@H](CN(C)C(=O)Nc2ccccc2C(F)(F)F)OCc2ccccc2-c2ccccc2C1=O	nt	nt	nt	nt	nt	i
CN(CC(=O)Nc1ccc(F)c(F)c1F)C(=O)CCc1nc2sc3c(c2c(=O)[nH]1)CCCC3	i	42	i	i	i	i
CO[C@H]1CN(C)C(=O)c2ccc(NC(=O)Nc3cc(F)ccc3F)cc2OC[C@H](C)N(C(=O)c2cnccn2)C[C@@H]1C	i	nt	nt	nt	nt	i
O=C(Nc1ccc(Cl)cc1)c1ccc2snnc2c1	56.7	i	nt	i	i	i
O=C(C[C@@H]1C=C[C@H](NS(=O)(=O)c2ccccc2)[C@@H](CO)O1)N1CCC(Cc2ccccc2)CC1	nt	i	nt	nt	nt	i
COc1cccc(/C=C/c2ccc3cccc(O)c3n2)c1	i	nt	i	i	?	i
CCc1ccc(-c2cc(N)n(-c3ccccc3)n2)cc1	68	i	i	i	i	i
CC(=O)Nc1cccc2c1O[C@H](CN(C)C(=O)OC(C)(C)C)[C@H](C)CN(C)C2=O	nt	nt	nt	nt	nt	i
N/C(=N\OC(=O)C12CC3CC(CC(C3)C1)C2)c1ccccn1	75.4	nt	i	97.8	nt	i
O=C(CNC(=O)c1cccs1)N/N=C/c1ccccc1[N+](=O)[O-]	59.9	i	i	i	i	i
c1nc(C2CCCCC2)cc2cc3c(cc12)OCO3	50.7	i	nt	i	i	i
C[C@@H]1CN([C@@H](C)CO)C(=O)Cc2cc(NC(=O)Nc3ccc(F)cc3)ccc2O[C@H]1CN(C)S(=O)(=O)c1ccccc1	i	i	nt	nt	nt	i
CN1C[C@@H]2[C@H](c3ccccc31)[C@H](CO)N2C(=O)c1ccccn1	?	nt	nt	nt	nt	i
SMILES	esBAF inh	CASP6 VEID inh	NSD2 HMT inh	MITF act	Wnt bcat act	XiGFP reactiv
C[C@H](CO)N1C[C@H](C)[C@@H](CN(C)S(=O)(=O)c2ccc(Cl)cc2)Oc2ccc(NC(=O)Cc3cn(C)c4ccccc34)cc2C1=O	i	i	nt	nt	nt	i
CN(C)c1ncnc2c1ncn2CCn1cnc2c(N(C)C)ncnc21	i	i	i	i	i	i
COc1ccc(CNc2ccc([N+](=O)[O-])cn2)cc1	63	i	i	i	i	i
Cn1cc(-c2nnc(-c3ccccc3)o2)c2ccccc21	i	nt	i	i	42	nt
CCOC(=O)c1sc(NC(C)=O)cc1C	i	i	nt	i	i	i
O=C(NCCc1ccccc1)c1cccc(NC(=O)C2CCC2)c1	57.2	i	nt	i	i	i
O=C(c1ccc2ccccc2c1)N1CCN(Cc2ccccc2)CC1	69	i	i	i	i	i
